Assay results taken from ChEMBL document CHEMBL1138232, “Optimization of naphthalimide-imidazoacridone with potent antitumor activity leading to clinical candidate (HKH40A, RTA 502)” (J Med Chem, 2007).

Assays:
[1] = tested on: RKO; assay: Antitumor activity against human RKO cells expressing wild type p53; format: functional; settings: read-out: LC50 (the source's name)
Summary of the method: (§1)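 Compounds tested as tri(methanesulfonate) salts, soluble in water and dilute buffers. Human tumour cells carrying wild-type or mutated p53 were exposed for 5 days, and viability was read by MTT assay. GI50, TGI and LC50 were calculated from the MTT data. Values are means ± SD of at least three independent experiments, with coefficients of variation of 10–20%.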

[2] = Plasma clearance in CD2F1 mouse at 20 mg/kg, iv; format: ADME, organism-based; set-up: dose 20 mg/kg, route intravenous
Summary of the method: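 Pilot pharmacokinetics in CD2F1 mice after i.v. injection. Total plasma clearance derived from plasma concentration data.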

[3] = Antitumor activity against human HL60 (TB) cells after 48 hrs; format: functional, HL-60(TB); settings: HL-60, 48 h
Summary of the method: (§2)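 Tested in the NCI 60 human tumour cell line screen, with continuous drug exposure for 48 h. Values include LC50 derived from the screen.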

[4] = tested on: DU-145; assay: Antitumor activity against human DU145 cells after 48 hrs; format: functional; settings: DU-145, 48 h; summary of the method: as §2
[5] = tested on: SF-295; assay: Antitumor activity against human SF295 cells after 48 hrs; format: functional; settings: SF-295, 48 h; summary of the method: as §2
[6] = tested on: SK-MEL-28; assay: Antitumor activity against human SK-MEL-28 cells after 48 hrs; format: functional; settings: SK-MEL-28, 48 h; summary of the method: as §2
[7] = tested on: HCT-15; assay: Antitumor activity against human HCT15 cells after 48 hrs; format: functional; settings: HCT-15, 48 h; summary of the method: as §2
[8] = tested on: U-251; assay: Antitumor activity against human U251 cells after 48 hrs; format: functional; settings: U-251, 48 h
Summary of the method: (§3)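 NCI 60 human tumour cell line screen; 48 h continuous drug exposure. Compounds tested as tri(methanesulfonate) salts, soluble in water and dilute buffers. Dilute solutions are light-sensitive and adsorb to glass or quartz.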

[9] = Antitumor activity against human 10.05 cells expressing mutated p53; format: functional, cell-based; summary of the method: as §1
[10] = tested on: NCI-H226; assay: Antitumor activity against human NCI-H226 cells after 48 hrs; format: functional; settings: NCI-H226, 48 h; summary of the method: as §2
[11] = tested on: HCT-116; assay: Inhibition of tumor growth in HCT116 cells xenografted in nu/nu mouse; format: functional, Homo sapiens
Summary of the method: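 HCT116 xenografts in mice; compound given i.v. on a Q3Dx4 schedule, starting when tumours reached 62 mm3. Tumour growth inhibition measured.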

[12] = tested on: SK-MEL-2; assay: Antitumor activity against human SK-MEL-2 cells after 48 hrs; format: functional; settings: SK-MEL-2, 48 h; summary of the method: as §2
[13] = tested on: Malme-3M; assay: Antitumor activity against human MALME-3M cells after 48 hrs; format: functional; summary of the method: as §2
[14] = tested on: NCI-H23; assay: Antitumor activity against human NCI-H23 cells after 48 hrs; format: functional; settings: NCI-H23, 48 h; summary of the method: as §2
[15] = tested on: HCT-116; assay: Cell cycle arrest in HCT116 cells assessed as accumulation at G1 phase at 50 nM after 72 hrs; format: functional, Homo sapiens
Summary of the method: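 HCT116 cells exposed to 50 nM drug for 72 h, then cell-cycle distribution analysed. Sub-G1, G1, S and G2/M fractions reported as percent of cells, with untreated control cells for comparison.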

[16] = tested on: SNB-75; assay: Antitumor activity against human SNB75 cells after 48 hrs; format: functional; settings: SNB-75, 48 h; summary of the method: as §3
[17] = tested on: HT-29; assay: Antitumor activity against HT29 cells expressing mutated p53; format: functional, cell-based; settings: Homo sapiens; summary of the method: as §1
[18] = tested on: PC-3; assay: Antitumor activity against human PC3 cells after 48 hrs; format: functional; settings: PC-3, 48 h; summary of the method: as §2
[19] = tested on: LOX IMVI; assay: Antitumor activity against human LOX IMVI cells after 48 hrs; format: functional; summary of the method: as §2
[20] = tested on: HCT-116; assay: Antitumor activity against human HCT116 cells expressing wild type p53; format: functional; settings: read-out: LC50 (the source's name); summary of the method: as §1
[21] = tested on: MDA-MB-435; assay: Antitumor activity against human MDA-MB-435 cells after 48 hrs; format: functional; settings: MDA-MB-435, 48 h; summary of the method: as §2
[22] = tested on: SK-MEL-5; assay: Antitumor activity against human SK-MEL-5 cells after 48 hrs; format: functional; settings: SK-MEL-5, 48 h; summary of the method: as §2
[23] = tested on: HOP-92; assay: Antitumor activity against human HOP92 cells after 48 hrs; format: functional; settings: HOP-92, 48 h; summary of the method: as §2
[24] = Apparent volume of distribution in NCR nu/nu mouse at 20 mg/kg, iv; format: ADME, organism-based; set-up: dose 20 mg/kg, route intravenous; settings: in vivo
Summary of the method: (§4)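 Single i.v. dose of 20 mg/kg to ncr nu/nu mice and an F344 rat. Plasma concentrations followed over time and fitted by nonlinear regression to give distribution and elimination phases, AUC and apparent volumes of distribution. Detection limit 50 nM.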

[25] = tested on: OVCAR-4; assay: Antitumor activity against human OVCAR4 cells after 48 hrs; format: functional; settings: OVCAR-4, 48 h; summary of the method: as §2
[26] = tested on: ACHN; assay: Antitumor activity against human ACHN cells after 48 hrs; format: functional; summary of the method: as §2
[27] = tested on: MCF7; assay: Antitumor activity against human MCF7 cells after 48 hrs; format: functional; settings: MCF7, 48 h; summary of the method: as §2
[28] = tested on: HT-29; assay: Growth inhibition of human HT29 cells after 5 days by MTT assay; format: functional; settings: HT-29, 120 h
Summary of the method: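 MTT assay after 5 day continuous exposure. GI50, TGI and LC50 calculated from the MTT data. Means ± SD of at least three independent experiments; coefficients of variation 10-20%. Compounds used as tri(methanesulfonate) salts.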

[29] = Apparent volume of distribution in F344 rat at 20 mg/kg, iv; format: ADME, organism-based; set-up: dose 20 mg/kg, route intravenous; settings: in vivo; summary of the method: as §4
[30] = tested on: CCRF-CEM; assay: Antitumor activity against human CCRF-CEM cells after 48 hrs; format: functional; summary of the method: as §2
[31] = tested on: KM12; assay: Antitumor activity against human KM12 cells after 48 hrs; format: functional; settings: KM12, 48 h; summary of the method: as §2
[32] = tested on: 786-0; assay: Antitumor activity against human 786-0 cells after 48 hrs; format: functional; settings: 786-0, 48 h; summary of the method: as §2
[33] = tested on: ASPC1; assay: Antitumor activity against p53 null human ASPC1 cells; format: functional, cell-based
[34] = tested on: TK-10; assay: Antitumor activity against human TK10 cells after 48 hrs; format: functional; settings: TK-10, 48 h; summary of the method: as §3
[35] = read-out: Log LC50 (the source's name) (converted)

## COc1ccc2c(c1)c(=O)c1c(NCCCN3CCN(CCCN4C(=O)c5cccc6cc([N+](=O)[O-])cc(c56)C4=O)CC3)ccc3ncn2c31.CS(=O)(=O)O
[1]
  CC50: 0.025 µM
[2]
  clearance: 14.3 L/h/kg
[3]
  GI50: 0.000159 µM
[3]; [35]
  CC50: > 1 µM
[4]
  GI50: 0.00371 µM
[4]; [35]
  CC50: > 1 µM
[4]; read-out: Log TGI (converted)
  TGI: > 1 µM
[5]
  GI50: 0.001 µM
[5]; [35]
  CC50: > 1 µM
[5]; read-out: Log TGI (converted)
  TGI: 0.0794 µM
[6]
  GI50: 0.00549 µM
[6]; [35]
  CC50: > 1 µM
[6]; read-out: Log TGI (converted)
  TGI: 0.933 µM
[7]
  GI50: 0.00309 µM
[7]; [35]
  CC50: > 1 µM
[7]; read-out: Log TGI (converted)
  TGI: > 1 µM
[8]
  GI50: 0.00219 µM
[8]; [35]
  CC50: > 1 µM
[8]; read-out: Log TGI (converted)
  TGI: > 1 µM
[9]
  IC50: 0.09 µM
[10]
  GI50: 0.00132 µM
[10]; [35]
  CC50: > 1 µM
[10]; read-out: Log TGI (converted)
  TGI: 0.0324 µM
[11]
  TGI: 59%
[12]
  GI50: 0.0275 µM
[12]; [35]
  CC50: > 1 µM
[12]; read-out: Log TGI (converted)
  TGI: > 1 µM
[13]
  GI50: 0.00603 µM
[13]; [35]
  CC50: > 1 µM
[13]; read-out: Log TGI (converted)
  TGI: 0.0955 µM
[14]
  GI50: 0.0204 µM
[14]; [35]
  CC50: > 1 µM
[14]; read-out: Log TGI (converted)
  TGI: > 1 µM
[15]
  Activity: 22.6%
[16]
  GI50: 0.00676 µM
[16]; [35]
  CC50: > 1 µM
[16]; read-out: Log TGI (converted)
  TGI: 0.214 µM
[17]
  IC50: 0.08 µM
[18]
  GI50: 0.00309 µM
[18]; [35]
  CC50: > 1 µM
[18]; read-out: Log TGI (converted)
  TGI: 0.339 µM
[19]
  GI50: 0.00186 µM
[19]; [35]
  CC50: > 1 µM
[19]; read-out: Log TGI (converted)
  TGI: 0.0776 µM
[20]
  CC50: 0.03 µM
[21]
  GI50: 0.00741 µM
[21]; [35]
  CC50: > 1 µM
[21]; read-out: Log TGI (converted)
  TGI: > 1 µM
[22]
  GI50: 0.0049 µM
[22]; [35]
  CC50: 0.871 µM
[22]; read-out: Log TGI (converted)
  TGI: 0.0437 µM
[23]
  GI50: 0.00513 µM
[23]; [35]
  CC50: > 1 µM
[23]; read-out: Log TGI (converted)
  TGI: 0.0631 µM
[24]
  Vd: 57 L/kg
[25]
  GI50: 0.0049 µM
[25]; [35]
  CC50: > 1 µM
[25]; read-out: Log TGI (converted)
  TGI: 0.0871 µM
[26]
  GI50: 0.000407 µM
[26]; [35]
  CC50: > 1 µM
[26]; read-out: Log TGI (converted)
  TGI: 0.0631 µM
[27]
  GI50: 0.00468 µM
[27]; [35]
  CC50: > 1 µM
[27]; read-out: Log TGI (converted)
  TGI: > 1 µM
[28]
  GI50: 0.001 µM
[28]; read-out: LC50 (the source's name)
  CC50: 0.08 µM
[29]
  Vd: 138 L/kg
[30]
  GI50: 0.00407 µM
[30]; [35]
  CC50: > 1 µM
[30]; read-out: Log TGI (converted)
  TGI: 0.0977 µM
[31]
  GI50: 0.00436 µM
[31]; [35]
  CC50: > 1 µM
[31]; read-out: Log TGI (converted)
  TGI: 0.537 µM
[32]
  GI50: 0.00525 µM
[32]; [35]
  CC50: > 1 µM
[32]; read-out: Log TGI (converted)
  TGI: > 1 µM
[33]
  IC50: 0.07 µM
[34]
  GI50: 0.0135 µM
[34]; [35]
  CC50: > 1 µM
[34]; read-out: Log TGI (converted)
  TGI: > 1 µM
